Source: ChEMBL document CHEMBL4513216, “Probing the Open Global Health Chemical Diversity Library for Multistage-Active Starting Points for Next-Generation Antimalarials” (ACS Infect Dis, 2020)

Experiment: Toxicity liver stage against HepG2, at 10uM
Type: cell-based
Set-up: test concentration 10 uM, cell line HepG2-A16-CD81EGFP
Details: human, HepG2-A16-CD81EGFP cells; read-out: INHIBITION
In short: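 Uninfected HepG2-A16-CD81EGFP cells, 3 × 10^3 per well, 1536-well, plated on prespotted compound at 10 μM final, parasite-free screening media added to match infected plates; puromycin 10 μM positive, DMSO 0.5% negative; run in parallel with 48 h PbLuc assay at 37 °C, 5% CO2; viability by CellTiter-Glo luminescence, normalized to controls.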

Point of comparison: `CC(C)CNC(=O)c1ccc(NC(=O)NCC2CC2)cc1Cl`, cytotoxicity at 10 µM 7.71%. Against it:
- O=S1(=O)NCC2(CCN(c3ncc(F)cn3)CC2)COc2ccccc21 — lower, 4.74%
- CN(C)[C@@H]1CN(C(=O)c2ccc3ccccc3n2)C[C@H]1O — lower, -22.5%
- COc1cccc(CN(C)C(C)c2ccco2)c1OCCn1ccnc1 (configuration not stated) — lower, -0.7%
- O=C(c1ccc(O)cc1)N1C[C@@H]2OCCN(c3ncccn3)[C@@H]2C1 — lower, 6.72%
- CC(c1cccnc1)N1CCN(CCCC#N)CC1 (configuration not stated) — higher, 10.3%
- COc1cc(N2C[C@H]3CCC[C@@H](CN4CCOCC4)[C@H]3C2)ncn1 — lower, -71.5%
- CCOCC(=O)N1CSCC1C(=O)N(C)Cc1ccco1 (configuration not stated) — lower, -11%
- COc1c(C)cnc(CSc2nnc(N3CCCC3)s2)c1C — lower, -13.1%
- O=C(c1ccc(-c2cccs2)cc1F)N1CCN(CCO)CC1 — lower, -47.3%
- CN1CCC(Cc2noc(-c3cn(Cc4ccccc4Cl)nn3)n2)CC1 — lower, -3.28%
- COc1cc(N2C[C@@H]3COC[C@@H](Cc4nc(C)no4)[C@@H]3C2)ncn1 — lower, -105%
- COc1ccccc1Oc1cncc(C2CCCN(C)C2)n1 (configuration not stated) — lower, -3.8%
- O=C(C1CCCC1)N1CCN(Cc2ccncc2)[C@@H]2CS(=O)(=O)C[C@@H]21 — lower, -1.79%
- CO[C@@H]1CCN(C(=O)c2cc(C)on2)C[C@@H]1Cc1ccccc1 — lower, 1.11%
- CCOC(=O)N1CCN(C(=O)C(CC)n2cccn2)CC1 (configuration not stated) — lower, -0.193%
- CC(=O)c1ccc(S(=O)(=O)N2CCCC2CN2CCCC2)cc1 (configuration not stated) — lower, -1.35%
- CCC(N)c1ccccc1OCC(=O)N1CCCC1 (configuration not stated) — lower, -5.16%
- CCc1nc(C)sc1CN1CCc2[nH]nc(-c3ccc(F)c(F)c3)c2C1 — lower, 5.57%
- O=S(=O)(c1ccccc1)N1CCC2(CCCN2Cc2cccc(F)c2)C1 (configuration not stated) — lower, -68.4%
- Cc1nccn1CC1CCCN(C(=O)Cc2ccsc2)C1 (configuration not stated) — higher, 16.2%
- COc1ncnc(N)c1CNCCc1ccc(-n2cccn2)cc1 — lower, -13.3%
- CCn1c(SCC(N)=O)nnc1C(C)NC(=O)c1ccc(Cl)cc1 (configuration not stated) — lower, -36.4%
- Cn1cnc2ccc(NC(=O)CCCn3cccn3)cc2c1=O — lower, 4.31%
- O=C(CN1CCOC(Cn2cccn2)C1)Nc1nncs1 (configuration not stated) — lower, 4.79%
- NC(=O)CN1CCCN(C(=O)c2ccn(-c3ccccc3)n2)CC1 — lower, -1.61%
- CN(Cc1ccno1)c1nc(C2CCCC2)nc2c1cnn2C — lower, 7.27%
- COc1ccc(CN2CCCC2Cn2nc(C)nc2C)cc1F (configuration not stated) — lower, 2.89%
- c1ncn(CC2CCCN(CC3CCCCC3)C2)n1 (configuration not stated) — lower, 4.61%
- CCCN(Cc1cccnc1)C(=O)C1CCNC1 (configuration not stated) — higher, 8.97%
- O=C(NCCC(=O)N1CCCCCCC1)c1ccoc1 — lower, -22.2%
- CC(C)c1ncncc1C(=O)N1CCN(Cc2ccccn2)CC1 — lower, -2.87%
- COc1ccc(NC(C)C(=O)N2CCN(Cc3ccccc3)CC2)cn1 (configuration not stated) — lower, 1.26%
- CS(=O)(=O)NC[C@H]1Cn2c(-c3ccc4c(c3)OCCO4)cnc2CO1 — lower, -11.1%
- Cc1ccc2nc(C3CCN(CCO)CC3)nn2c1 — lower, -1.23%
- CCn1c(CN(C)CC(F)(F)F)nc2c(F)cccc21 — lower, -5.35%
- CN1CCC(CN(C)C(=O)c2cc(C3CCCN3C)ccn2)CC1 (configuration not stated) — lower, -28.3%
- O=S(=O)(Cc1ccccc1F)N1CCCC1c1nnc2n1CCCCC2 (configuration not stated) — lower, 7.17%
- C[C@@H](O)[C@H](NC(=O)c1csc2nc(-c3ccccc3F)cn12)C(N)=O — lower, 2.37%
- NC1CC(C(F)(F)F)=NC=C1c1ccc(Cl)cc1 (configuration not stated) — higher, 50.2%
- COc1ccc(-n2cc3nc(N4CCCC4)[nH]cc-3c2=O)cc1Cl — higher, 11.6%
- COc1cc(C(=O)Nc2nc(C)no2)ccc1OC1CCCC1 — lower, -2.12%
- CCC1CN(C)c2ccccc2CN1C(=O)c1c[nH]c(=O)cc1C (configuration not stated) — higher, 16.1%
- CCN(CC)c1ccc(NS(=O)(=O)c2cncc(F)c2)cn1 — lower, -8.37%
- COCC(c1cccc(C(F)(F)F)c1)N(C)C(=O)c1ccoc1 (configuration not stated) — lower, -3.84%
- CCN(CC(=O)NC)C(=O)c1cc(-c2cccc(Cl)c2)no1 — higher, 8.5%
- O=C(Cn1cccn1)NCC(c1cccs1)N1CCCC1 (configuration not stated) — higher, 11.9%
- CN(CC1CC1)c1ccc2ccc(C(=O)NCCc3ccccc3)cn12 — lower, -1.83%
- Cc1ccnc(Cn2cc(-c3cccc(C(C)N(C)C)c3)nn2)c1 (configuration not stated) — lower, 1.74%
- C[C@@H]1CN(C(=O)C2CCOCC2)C[C@]12CCN(c1cccnc1)C2=O — lower, 6.95%
- CC(NC1(CNC(=O)NC2CC2)CCOCC1)c1ccccc1 (configuration not stated) — higher, 10.2%
- CCOc1ccc(NC(=O)N(CCC#N)Cc2ccccn2)cc1F — lower, -6%
- N#Cc1ccc(Oc2cc(F)c(CN3CCCC3)c(F)c2)nc1 — lower, -8.74%
- CS(=O)(=O)N1CCC(C(=O)Nc2nnc(C(F)(F)F)[nH]2)CC1 — higher, 9.52%
- O=C(CC1CC1)N1CC[C@H]2[C@@H]1CCC(=O)N2Cc1ccncc1 — lower, -5.15%
- Cc1cc(C)n(C2CN(CC(=O)N3CCOCC3)C2)n1 — lower, -3.2%
- Cc1cc(NC(=O)NC2CCCc3c2cnn3CCO)n(C)n1 (configuration not stated) — lower, -15.7%
- Cc1cccc2nc(CN3CCCC3Cn3cncn3)cn12 (configuration not stated) — lower, -6.97%
- O=C(c1cnccn1)N1CCCC2(CCN(Cc3ccsc3)CC2)C1 — lower, 1.55%
- O=C(c1ccnnc1)N1CCC2(CC1)CCN(C(=O)c1cccnc1)C2 — lower, -97.8%
- CN(C)C(=O)COC[C@H]1CC[C@@H]2[C@@H](CCN2Cc2ccccn2)O1 — lower, -18.7%
- Cn1cc(C2CN(C(=O)Cc3coc(-c4ccccc4)n3)CCO2)cn1 (configuration not stated) — lower, -12.4%
- COCCCC1(C(=O)O)CCCN(Cc2ccccc2C)C1 (configuration not stated) — lower, -4.58%
- O=C(NCC1CC1)C1CCC2(CCN(C(=O)c3ccncc3)CC2)O1 (configuration not stated) — lower, -0.0368%
- NC(=O)CCN(CC(=O)NCc1ccccn1)c1ccc(F)cc1 — higher, 7.98%
- Cc1cc(=O)n2ncnc2n1CC(O)c1ccccc1 (configuration not stated) — lower, -7.82%
- CCN1CCN(c2ncnc3c2CCN(C(=O)C2CC2)C3)CC1 — lower, -3.2%
- CN(C)c1cc(C(=O)N2CCCCC2)ccn1 — lower, -4.63%
- Cc1noc(C)c1CN(C)CCc1nc(-c2cccc(Cl)c2)no1 — higher, 16.6%
- O=C1N(Cc2cccc(F)c2F)CCCC1(O)CNCC1CCCCC1 (configuration not stated) — lower, -1.29%
- CCN(CC)C(=O)c1c(Br)cnn1CC — lower, 2.63%
- Cc1cnn(CC2CN(Cc3nc4ccccc4o3)CCO2)c1 (configuration not stated) — lower, -3.49%
- CSC1=Nc2c(cnn2-c2ccc(C)cc2)C2=NCCCN12 — higher, 10.3%
- CSC(C)(C)CNC(=O)NC1CCN(CC2CC2)C1 (configuration not stated) — lower, 0.811%
- CCC(Nc1nc(C(C)C)nc2c1cnn2C)c1ccc(O)cc1 (configuration not stated) — lower, -51.2%
- CCC(C)NS(=O)(=O)c1ccc(C=Cc2onc(C)c2NC(C)=O)cc1 (configuration not stated) — lower, -10.7%
- Cc1nn(CCC#N)c(C)c1CCC(=O)N(C(C)C)C1CC1 — lower, -2.72%
- CCCc1noc(C2CC(=O)N(Cc3ccccc3)C2)n1 (configuration not stated) — lower, -2.62%
- c1ccc(C2CCCN(c3ncnc4c3CCNC4)CC2)cc1 (configuration not stated) — higher, 58.5%
- COCCC(=O)N1C[C@@H]2CC[C@H]1CN(C1Cc3ccccc3C1)C2 — lower, -7.43%
- CCn1cnnc1CNC(=O)N1CCC(CN2CCCCCC2)CC1 — lower, -8.57%
- COc1cccc(COCC(=O)NC(C)c2nnc3n2CCC3)c1 (configuration not stated) — lower, -3.36%
